# Assay outcomes as filed in PubChem.
# Ecoli rRNA inh = reduced GFP signal of wild-type E. coli, primary screen, bacterial rRNA inhibitor project, GFP/RFP fluorescence, OD600, single point | E. coli WT GFP vs humanized-ribosome RFP mutants, 24 h; active compounds read low; DMSO median 0, no signal -100 | 350,000 compounds, 1.6% hits | AID 720706, 2013 | GFP signal change (wild-type ribosome), % (concentration not given with the values);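 active = significant combined selectivity score with lowered wild-type GFP, culture density cut under 30%, mutant RFP and density less affected; inactive = any of these conditions unmet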
# F508del corr = F508del CFTR correction, initial screen, CFBE line, single point; CFBE cells, YFP halide quenching; stimulated with forskolin plus potentiator P3; % fluorescence drop versus neutral controls; activity (quench increase), % at 7.58 µM; 350,000 compounds, 0.36% hits; AID 720511, 2013;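 active = mean added fluorescence quench of at least 8% versus neutral control, with both replicates also reaching 8%; inconclusive = only one of the mean or replicate conditions met; inactive = mean below 8% and not both replicates reaching 8%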;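 note: cells transiently co-express mutant CFTR-F508del with the halide-sensitive YFP; corrector assay measuring rescue of mutant channel to the surface after 24 h compound exposure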
# CaV13 FRET inh = Disruptors of the CACNA1D IQ motif to Ca2+-dependent inactivation inhibitor domain association, primary screening, Förster resonance energy transfer in intact living …; HEK cells, CFP/YFP FRET ICDI-IQ, plate reader, 10 min; percent FRET-ratio fall versus neutral wells; inhibition, % at 12.3 µM; 340,000 compounds, 0.098% hits; AID 743397;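 active = mean replicate inhibition of at least 30% and at least 1% of replicates passing that level; inconclusive = only one of the two criteria is met; inactive = neither criterion is met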
# Cneo AK release = Cryptococcus neoformans cell lysis inducers, primary screen, AK release luminescence, single concentration. C. neoformans lysis, adenylate kinase release luminescence, 4 h; normalised: neutral wells 0, clomiphene wells 100. lysis activity, % at 15 µM. 360,000 compounds, 0.2% hits. AID 651654, 2012;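 active = mean lysis activity across replicates of at least 80%, whatever share of replicates individually reach that level; inactive = mean lysis activity below 80%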
#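 Assay system: C. neoformans cells. Amount: yeast cell density of 5 × 10^6 cells/mL. Technique: AK luminescence. Buffer or medium: YPD. Times: static 4 h at 37 °C with compound, 1 h detection. Dosing: single-point compound dose. Read-out: lysis from increased AK signal.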
# HepG2 tox = cytotoxicity in HepG2 cells, dose response, cytotoxicity control, cell-based, CellTiter-Glo luminescence, cherry-pick, set 4 | activity change, negative = cytotoxicity, unspecified at 26 µM | 30 tested, under 10 active | HepG2 viability, ATP luminescence, 72 h | AID 743480, 2014 | shares compounds with Ecoli rRNA inh;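 active = compounds whose fitted half-maximal signal-loss concentration is at most twice their highest valid dose; inconclusive = flat curve with 30 to 70% signal loss, or poor fit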
# AID977621 = growth inhibition of wild-type GFP E. coli, dose response, H69 mutant RFP, cherry-pick. AID 977621, 2014. E. coli wild-type GFP strain growth, fluorescence, 24 h. shares compounds with Ecoli rRNA inh. activity change, negative = inhibition at 50 µM. 1,900 tested, under 10 active;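 active = Wild-type ribosome reporter drop at least double the humanized mutant ribosome reporter drop, growth loss under a set limit; inconclusive = no clear call, values can overlap the other calls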;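 note: wild-type GFP and H69 mutant RFP strains grown together 50/50 in each well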
# AID977628 = E. coli growth inhibition, wild-type GFP versus h24 humanized RFP strain, dose response, h24 mutant RFP vs wild-type GFP, cherry-pick | E. coli WT GFP strain growth, fluorescence, 24 h | AID 977628, 2014 | 1,900 tested, under 10 active | activity change, negative = inhibition at 50 µM | shares compounds with Ecoli rRNA inh;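 active = compound lowering the normal-ribosome reporter at least twice as much as the humanized-ribosome reporter, growth loss under a set limit; inconclusive = no clear call, values can overlap the other calls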;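 note: wild-type GFP and h24 humanized RFP strains co-cultured 1 to 1 per well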
# Numbers stand for hits; - = inactive; ? = inconclusive; . = not tested or not shown. Compounds with a hit are over-represented: about 1.7% of the library has one in this group of screens.
SMILES,Ecoli rRNA inh,F508del corr,CaV13 FRET inh,Cneo AK release,AID977621,AID977628,others
C[C@@H]1CN([C@H](C)CO)C(=O)c2cc(NS(=O)(=O)c3cn(C)cn3)ccc2O[C@@H](C)CCCCO[C@H]1CN(C)Cc1ccccc1,-,-,.,-,.,.,
C[C@H]1CCCCO[C@@H](CN(C)CC2CCCCC2)[C@@H](C)CN([C@@H](C)CO)C(=O)c2cc(NC(=O)c3ccncc3)ccc2O1,-,.,.,.,.,.,
Cc1ccccc1Nc1c(-c2cccnc2)nc2ccc(Br)cn12,-25,-,-,.,-,-,
CCCN(Cc1ccco1)S(=O)(=O)c1ccc(OC)c(OC)c1,-20,-,-,.,-,-,
Cc1ccc2nc(SCC(=O)c3ccc4c(c3)NC(=O)CO4)[nH]c2c1,-21.4,-,-,.,-,?,
CN(C)C(=O)c1ccc(-c2ccc(C3[C@@H]4CN(C(=O)CN5CCOCC5)C[C@H]3N4)cc2)cc1 (stereo partly drawn),-,-,.,.,.,.,
N#Cc1nc(COc2cccc(Cl)c2)oc1N1CCCC1,-32.5,-,-,-,-,-,
CCCNC(=O)C[C@H]1C[C@H]2c3cc(NS(C)(=O)=O)ccc3O[C@H]2[C@H](CO)O1,-,-,.,-,.,.,
O=C(C[n+]1cc(-c2ccccc2)n2c1CCC2)OCc1ccccc1,.,.,-,.,.,.,
COc1ccccc1CNC(=O)c1cc2sccc2n1C,-20.4,-,-,.,-,.,
CCC1CCCCN1C(=O)CSc1nnc(-c2cccc(Cl)c2)o1 (stereo not drawn),-25.5,-,-,-,-,-,
C[C@@H]1CCCCO[C@@H](CN(C)S(=O)(=O)c2ccccc2)[C@H](C)CN([C@@H](C)CO)C(=O)c2cc(NS(=O)(=O)c3cn(C)cn3)ccc2O1,-,-,.,-,.,.,
Cc1ccc(N2C(=S)NC3c4cc(Cl)ccc4OC2(C)C3C(=O)N(C)C)cc1 (stereo not drawn),-21.6,-,-,-,-,?,
O=C(Cc1cccc2ccccc12)Nc1ccccc1C(=O)O,-35.0,.,-,-,-,.,
COc1cccc2sc3ccc(NCCC4CCCN4C)cc3c(=O)c12 (stereo not drawn),-,-,-,-,.,.,
CC(C)OC(=O)C[N+](C)(C)CCN1C(=O)C2C(c3ccccc3)C=CC(c3ccccc3)C2C1=O (stereo not drawn),-34.5,-,-,.,-,-,
O=C(Nc1nccs1)[C@H]1[C@H](CO)[C@H]2Cn3c(cccc3=O)[C@H]2N1C(=O)C1CC1,-,.,.,-,.,.,
CCCN1C[C@H](C)[C@H](OC)CN(C)C(=O)c2cc(NC(=O)CC(F)(F)F)ccc2OC[C@@H]1C,-,-,.,.,.,.,
COCc1[nH]nc2c1C(c1ccc3c(c1)OCO3)N(c1ccc(OC)cc1)C2=O (stereo not drawn),-29.7,-,-,.,-,-,
CCN(CC)CCCN(C(=O)c1ccco1)c1nc(-c2ccc(C)cc2)cs1,-34.3,-,-,-,?,?,
Cc1cc(NCc2ccccn2)n2nc(C)c(-c3ccccc3)c2n1,-46.7,11.7,-,.,-,?,
CCN(CC)C(=O)c1ccc(COc2ccccc2Cl)o1,-20,-,-,.,-,-,
CC1CN(C(=O)/C=C/c2ccc([N+](=O)[O-])s2)CC(C)O1 (stereo not drawn),-,-,-,.,.,.,
O=S(=O)(N[C@H]1CC[C@H](CCn2cc(-c3cccnc3)nn2)O[C@@H]1CO)c1ccccc1,-,-,.,-,.,.,
CC(=O)c1c(N2CCOCC2)nc2ccc(Cl)cc2c1-c1ccccc1,-19,-,-,.,-,.,
Cc1[nH]c(=S)sc1Cc1ccc(Cl)c(Cl)c1,-39.6,.,.,.,.,.,HepG2 tox=-
O=S(=O)(c1ccc(Cl)cc1)N1CCN=C1SCc1cccc(Cl)c1,-23,.,-,.,-,.,
